Laboratory results published in publication PMC9199876 (Clinical and Translational Science, 2022).
Several values for one entry are separate records, joined by “and”; a condition that tells them apart may be missing. Identical values can stand only once. Like-named read-outs stand apart in the source and are kept apart here.

Legend:
[1] = healthy Japanese individuals; cited from earlier work
CYP2C19 = settings: in vitro, clinically relevant dose (0.06 μM); cited from earlier work
CYP isoforms = settings: in vitro, clinically relevant dose (0.06 μM); cited from earlier work
[2] = Phase I two-way crossover study: plasma pharmacokinetics of trazpiroben and M23; assay type: in vivo, humans (healthy adults); settings: for AUC∞, geometric mean (mean CV%) / C max, geometric mean (geometric CV%) / T max, median (min, max) / t 1/2z, mean (SD): plasma trazpiroben; for AUC∞, geometric mean (mean CV%): n = 12
Outline: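 Open-label crossover in healthy adults fasted ≥10 h: a single oral 25 mg capsule, alone or right after a 30-min i.v. infusion of 600 mg rifampin, with ≥7-day washout. Parent and metabolite were measured by LC-MS/MS (range 0.1–50.0 ng/ml; BLOQ set to zero). Noncompartmental analysis used actual sampling times.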

CYP2B6 = settings: in vitro, clinically relevant dose (0.06 μM); cited from earlier work
CYP2C8 = settings: in vitro, clinically relevant dose (0.06 μM); cited from earlier work
[3] = single and multiple doses, healthy men and women; cited from earlier work
CYP1A2 = settings: in vitro, clinically relevant dose (0.06 μM); cited from earlier work
[4] = phase II, 51 patients with idiopathic or diabetic gastroparesis; cited from earlier work
[5] = cited from earlier work
CYP2C9 = settings: in vitro, clinically relevant dose (0.06 μM); cited from earlier work
OCT2 = settings: at a clinically relevant dose; cited from earlier work
[6] = trazpiroben 25 mg + rifampin 600 mg i.v.

O=C(O)c1cccc(CN2CN(C3CCCCC3)C3(CCN(CCCC(=O)c4ccccc4)CC3)C2=O)c1 [trazpiroben, Trazpiroben]
tolerability [1]: well‐tolerated | inhibition of CYP2C19 (CYP2C19): does not inhibit | induction of CYP isoforms (CYP isoforms): does not induce | participants with detectable levels of plasma trazpiroben ([2]; 0.5 h, co-administered with rifampin): all participants | participants with detectable levels of plasma trazpiroben ([2]; 0.5 h after trazpiroben alone): 92% | participants with detectable levels of plasma trazpiroben ([2]; 12 h after trazpiroben alone): 92% | participants with detectable levels of plasma trazpiroben ([2]; 16 h after trazpiroben alone): 42% | participants with detectable levels of plasma trazpiroben ([2]; 16 h post dose, trazpiroben + rifampin): 83% | AUC∞, geometric mean (mean CV%) ([2]; single oral trazpiroben 25 mg alone): 32.7 ng*h/ml and 32.68 (23.9) ng*h/ml | C max, geometric mean (geometric CV%) [2, 6]: 89.62 (68.6) ng/ml | T max, median (min, max) [2, 6]: 1.002 (0.49, 2.00) h | t 1/2z, mean (SD) [2, 6]: 2.028 ± 0.3449 h | C max, geometric mean (geometric CV%) ([2]; trazpiroben 25 mg alone): 14.37 (38.7) ng/ml | T max, median (min, max) ([2]; trazpiroben 25 mg alone): 1.037 (0.50, 2.00) h | t 1/2z, mean (SD) ([2]; trazpiroben 25 mg alone): 4.229 ± 3.7897 h | AUC∞, geometric mean (mean CV%) ([2]; trazpiroben 25 mg oral + rifampin 600 mg i.v.): 168.5 (49.9) ng*h/ml | CL/F, geometric mean (geometric CV%) [2, 6]: 148.4 (49.9) L/h | V z/F, geometric mean (geometric CV%) [2, 6]: 428.1 (49.9) L | CL/F, geometric mean (geometric CV%) ([2]; trazpiroben 25 mg alone): 765.1 (23.9) L/h | V z/F, geometric mean (geometric CV%) ([2]; trazpiroben 25 mg alone): 3469 (70.7) L | inhibition of CYP2B6 (CYP2B6): does not inhibit | inhibition of CYP2C8 (CYP2C8): does not inhibit | tolerability [3]: well‐tolerated | inhibition of CYP1A2 (CYP1A2): does not inhibit | safety signals [4]: did not identify any safety signals | accumulation index ([5]; 50 mg twice daily for 5 days): 1.9 | accumulation index ([5]; 100 mg twice daily for 5 days): 1.4 | time to maximum concentration [T max] ([5]; AT-01C study, healthy men and women): ~ 1.1 h | mean half-life ([5]; AT-01C study): 4 h | mean apparent oral clearance ([5]; across single-dose groups of 25–300 mg): 600 to 800 L/h | inhibition of CYP2C9 (CYP2C9): does not inhibit | inhibitor of OCT2 (OCT2): not an inhibitor
